ChEMBL document CHEMBL1142402, “Synthesis of curcumin mimics with multidrug resistance reversal activities” (Bioorg Med Chem, 2008)
Activity calls are given as the source filed them. The rule behind the calls is not given here.

How the values were obtained:
[1] = test system: KB; assay: Cytotoxicity against human KB cells assessed as cell viability at 10 uM after 48 hrs by MTS assay; assay type: functional; settings: read-out: Activity
In short: (§1)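 KB (P-gp-negative) and KBV20C (P-gp-expressing) cells were grown in RPMI 1640 with 10% FBS and 1% penicillin/streptomycin. KBV20C cells were maintained with 20 nM vincristine. Cells were exposed to each compound at 10 µM for 48 h. Viability (%) was read by MTS. Values are means ± standard deviation of three experiments.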

[2] = Cytotoxicity against multidrug resistant P-gp expressing human KBV20C cells assessed as cell viability at 10 uM after 48 hrs by MTS assay; assay type: functional; settings: read-out: Activity; in short: as §1
[3] = Cytotoxicity against multidrug resistant P-gp expressing human KBV20C cells assessed as cell viability in presence of vincristine by MTS assay; assay type: functional, cell-based
[4] = Cytotoxicity against multidrug resistant P-gp expressing human KBV20C cells assessed as cell viability in presence of paclitaxel by MTS assay; assay type: functional, cell-based
[5] = test system: KB; assay: Cytotoxicity against human KB cells assessed as cell viability after 48 hrs by MTS assay; assay type: functional, cell-based
[6] = Cytotoxicity against multidrug resistant P-gp expressing human KBV20C cells assessed as cell viability after 48 hrs by MTS assay; assay type: functional, cell-based
[7] = test system: KBV20C; assay: Inhibition of Pgp in multidrug resistant human KBV20C cells assessed as increase in intracellular accumulation of Rh123; assay type: cell-based
In short: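 They were then incubated a further 3 h with Rh123 and washed with PBS. Mean intracellular Rh123 fluorescence was measured by flow cytometry and expressed relative to control. Values are means ± SD of three independent experiments, compared by Student's t-test.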

| Compound | viability at 10 µM [1] [%] | viability at 10 µM [2] [%] | IC50 [3] [nM] | IC50 [4] [nM] | IC50 [5] [nM] | IC50 [6] [nM] | Activity [7] |
| --- | --- | --- | --- | --- | --- | --- | --- |
| COc1cc(/C=C/C(=O)c2cccc(NC(=O)c3ccco3)c2)ccc1O | 60.2 | 77.6 | 1440 | 210 |  |  |  |
| CC(=O)O[C@H]1C(=O)[C@@]2(C)[C@H]([C@H](OC(=O)c3ccccc3)[C@]3(O)C[C@H](OC(=O)[C@H](O)[C@@H](NC(=O)c4ccccc4)c4ccccc4)C(C)=C1C3(C)C)[C@]1(OC(C)=O)CO[C@@H]1C[C@@H]2O [PACLITAXEL] |  |  |  |  | 4.2 | 1440 |  |
| COc1cc(/C=C/C(=O)c2cccc(N)c2)ccc1O | 97.6 | 99.4 | 1260 | 830 |  |  |  |
| COc1cc(/C=C/C(=O)c2cccc(NC(=O)c3ccccc3)c2)ccc1O | 89.5 | 85.5 | 3820 | 420 |  |  |  |
| COc1ccc(CCN(C)CCC[C@](C#N)(c2ccc(OC)c(OC)c2)C(C)C)cc1OC |  |  |  |  |  |  | Active |
| COc1cc(/C=C/C(=O)c2cccc(NC(C)=O)c2)ccc1O | 98.2 | 92.4 | 1260 | 720 |  |  |  |
| COc1cc(/C=C/C(=O)c2cccc(NC(=O)c3ccc(Cl)cc3Cl)c2)ccc1O | 98.3 | 94.6 | 720 | 45 |  |  |  |
| CCOC(=O)C(=O)Nc1cccc(C(=O)/C=C/c2ccc(O)c(OC)c2)c1 | 84.7 | 103 | 3310 | 1090 |  |  |  |
| COc1cc(/C=C/C(=O)c2cccc(NC(=O)c3cc(Cl)cc(Cl)c3)c2)ccc1O | 68.7 | 70.3 | 410 | 22 |  |  | Active |
| COc1cc(/C=C/C(=O)c2cccc(NC(=O)c3cccs3)c2)ccc1O | 74.7 | 83.6 | 1410 | 180 |  |  |  |
| COC(=O)CC(=O)Nc1cccc(C(=O)/C=C/c2ccc(O)c(OC)c2)c1 | 72.9 | 106 | 3810 | 320 |  |  |  |
| CCCC(=O)Nc1cccc(C(=O)/C=C/c2ccc(O)c(OC)c2)c1 | 77.1 | 80.8 | 2890 | 210 |  |  |  |
| COc1cc(/C=C/C(=O)c2cccc(NC(=O)c3ccc(Cl)c(Cl)c3)c2)ccc1O | 78.3 | 72.6 | 850 | 26 |  |  | Active |
| COc1cc(/C=C/C(=O)CC(=O)/C=C/c2ccc(O)c(OC)c2)ccc1O [CURCUMIN] | 89.2 | 93.1 | 820 | 420 |  |  |  |
| COc1cc(/C=C/C(=O)c2cccc(NC(=O)C(C)C)c2)ccc1O | 67.5 | 67.7 | 2920 | 240 |  |  |  |
| COc1cc(/C=C/C(=O)c2cccc(NC(=O)c3c(Cl)cccc3Cl)c2)ccc1O | 93.7 | 75.3 | 1230 | 100 |  |  |  |
| COc1cc(/C=C/C(=O)c2cccc(NC(=O)c3ccc(Cl)cc3)c2)ccc1O | 95.7 | 96.6 | 480 | 63 |  |  | Active |
| CC[C@]1(O)C[C@H]2CN(CCc3c([nH]c4ccccc34)[C@@](C(=O)OC)(c3cc4c(cc3OC)N(C=O)[C@H]3[C@@](O)(C(=O)OC)[C@H](OC(C)=O)[C@]5(CC)C=CCN6CC[C@]43[C@@H]65)C2)C1 [VINCRISTINE] |  |  |  |  | 7.9 | 5720 |  |
